Sampled rows, rich in hits. Any-hit rate of the full collection: about 3.5%.
RGS4 inh: RGS4 inhibitors, primary screen, cell-based, HEK293 M3R inducible RGS4, calcium flux; Fluo-4 calcium flux; active compounds read high; triggered by carbachol at its EC20; hit rate 0.45% among 310,000; Regulator of G-protein signaling 4 (Homo sapiens), P49798; B-score at 10 µM; AID 463165, 2010;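 active means B-score, a plate-corrected calcium signal, over three deviations above library mean, with baseline fluorescence within five deviations of library mean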;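 further: RGS4 expression induced by doxycycline in cells with stable M3 receptor; B-score is computed from the integrated fluorescence ratio over baseline after carbachol; higher B-score means a larger calcium signal and so more RGS4 inhibition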
Target sequence (P49798 whole entry, looked up): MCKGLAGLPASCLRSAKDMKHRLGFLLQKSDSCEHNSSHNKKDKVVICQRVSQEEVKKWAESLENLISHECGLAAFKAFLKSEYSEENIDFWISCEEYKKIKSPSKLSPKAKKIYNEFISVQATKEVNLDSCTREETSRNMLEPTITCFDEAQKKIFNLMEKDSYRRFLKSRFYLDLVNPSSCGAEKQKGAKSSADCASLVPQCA
RGS4 act: RGS4 potentiators or activators, primary screen, cell-based, HEK293 M3R inducible RGS4, calcium flux. carbachol calcium flux Fluo4; active compounds read low. B-score at 10 µM. hit rate 0.92% among 310,000. AID 463111, 2010;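 active means B-score of the integrated calcium signal more than 4 SD below the library mean, with starting fluorescence not abnormally high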;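 further: negative B-score means reduced calcium response which marks RGS4 activation or potentiation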
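Test system: HEK293 cells with stable M3R and inducible RGS4; also added: carbachol at ECmax as muscarinic agonist stimulus; schedule: dye loading 30 min 37 °C, buffer rest 30 min RT; technique: kinetic calcium fluorescence imaging with Fluo4-AM dye, 2 µM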
MrgX1 antagonist: antagonists of human MrgX1 receptor, primary screen, HEK293 cells, Fluo-4 calcium flux. Mas-related G-protein coupled receptor member X1 (Homo sapiens), Q96LB2. BAM8-22 antagonism; active compounds read low. B-score at 10 µM. hit rate 1.3% among 310,000. AID 588676, 2011;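 active means calcium-response B-score plate-corrected more than 3 library SD below zero, starting fluorescence within 5 deviations, no agonist response on first addition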;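 further: peak minus trough fluorescence over baseline after final BAM8-22 challenge near maximal dose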
Target sequence (Q96LB2 whole entry, looked up): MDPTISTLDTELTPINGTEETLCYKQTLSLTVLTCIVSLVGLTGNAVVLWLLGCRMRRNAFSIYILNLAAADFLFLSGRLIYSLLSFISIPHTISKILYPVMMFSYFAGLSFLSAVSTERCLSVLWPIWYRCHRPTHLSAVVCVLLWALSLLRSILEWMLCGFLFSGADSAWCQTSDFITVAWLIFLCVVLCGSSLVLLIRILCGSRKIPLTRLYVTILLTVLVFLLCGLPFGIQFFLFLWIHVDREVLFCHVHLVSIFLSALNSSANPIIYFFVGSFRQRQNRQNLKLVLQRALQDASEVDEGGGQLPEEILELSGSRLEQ
MrgX1 agonist: agonists of human MrgX1 receptor, primary screen, HEK293 cells, Fluo-4 calcium flux; Fluo-4 calcium fluorescence, agonist mode; active compounds read high; B-score at 10 µM; hit rate 0.44% among 310,000; AID 588627, 2011;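 active means calcium response B-score plate-corrected fluorescence ratio at least 3 library SD, with starting fluorescence B-score inside 5 SD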
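times = overnight plating, then 30 min 37 °C plus 30 min room-temperature dye loading | assay system = stable human MrgX1 HEK293 cell line | input = fifteen thousand cells per well | signal = kinetic calcium dye fluorescence, Fluo-4 NW | dosing = compound delivered in addition one of three | read-out = B-scored fluorescence response ratio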
MrgX1 PAM: positive allosteric modulators of MrgX1, primary screen, HEK293 cells, Fluo-4 calcium flux. B-score at 10 µM. FDSS; active compounds read high. hit rate 0.63% among 310,000;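 active means plate-corrected calcium response at least 3 library SD above typical, normal starting fluorescence, not activating the receptor alone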;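 further: compound read alongside a low EC10 to EC30 dose of BAM8-22 agonist; peak minus trough fluorescence over baseline measured at the second addition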
MrgX1 PAM conf: MrgX1 positive allosteric modulators, duplicate retest, confirmation, HEK293 cells, Fluo-4 calcium flux. hit rate 13% among 1,200. AID 602413, 2012. Fluo-4 calcium fluorescence, FDSS. shares compounds with MrgX1 PAM. activation (ratio percentage), % at 10 µM;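 active means ratio at least 3 SD above the weak peptide control, stable starting fluorescence, no direct agonism earlier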;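 further: compound followed by low BAM8-22 agonist challenge near EC20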
MrgX1 antag conf: MrgX1 receptor antagonists, duplicate retest, confirmation, HEK293 cells, Fluo-4 calcium flux; hit rate 19% among 2,300; shares compounds with MrgX1 antagonist; remaining BAM8-22 calcium response % of control (active compounds read low), % at 10 µM; BAM8-22 calcium flux; active compounds read low;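 active means remaining agonist calcium response no higher than 100% minus 3 SD of agonist-only control wells, with starting fluorescence near control levels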;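 further: agonist BAM8-22 given at a near maximal EC90 to ECmax level; peak minus minimum fluorescence divided by baseline after agonist addition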
HEK293 Ca flux: nonspecific calcium signal in parental HEK293, confirmation, counter-screen for MrgX1 antagonist project, parental HEK293 cells, Fluo-4 calcium flux; shares compounds with MrgX1 antagonist; Fluo-4 calcium fluorescence, FDSS; fluorescence ratio F(max-min)/F0 at 10 µM; hit rate 2% among 4,000;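 active means duplicate-averaged calcium fluorescence ratio at least three times the standard deviation of buffer wells, a nonspecific response in parental cells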
HEK293 Ca counter: calcium response in parental HEK293 cells, primary screen, counter-screen for MrgX1 allosteric activator project, cell-based, Fluo-4 calcium flux, duplicate; shares compounds with MrgX1 antagonist; Fluo-4 fluorescence ratio; active compounds read high; fluorescence ratio F(max-min)/F0 at 10 µM; hit rate 0.4% among 4,000; AID 624114, 2012;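 active means calcium fluorescence ratio, averaged over duplicates, at least 3 SD of the buffer-well ratio, meaning a nonspecific response in receptor-free cells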;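 further: untransfected parental HEK293 lacking MrgX1 used as counterscreen for MrgX1 allosteric activators; fluorescence change taken during the second addition on a kinetic imager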
HEK293 Ca cntr2: calcium response in parental HEK293 cells, primary screen, counter-screen for MrgX1 agonist project, cell-based, Fluo-4 calcium flux, duplicate, agonist mode; shares compounds with MrgX1 antagonist; Fluo-4 calcium fluorescence (FDSS); active compounds read high; fluorescence ratio F(max-min)/F0 at 10 µM; hit rate 8.7% among 4,000;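 active means calcium fluorescence ratio at least three times the spread of buffer wells, meaning a non-specific response in parental cells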
* marks the source's active call; other numbers are inactive results; i = inactive; x = not tested or not shown.

SMILES | RGS4 inh | RGS4 act | MrgX1 antagonist | MrgX1 agonist | MrgX1 PAM | MrgX1 PAM conf | HEK293 Ca flux | HEK293 Ca counter | HEK293 Ca cntr2 | others
CN(C)c1cccc(C(=O)NNC(=O)NC2CCCCC2)c1 | i | i | i | i | i | x | x | x | x
CCC1=C(OC(=O)N(CC)CC)N2C(=O)OC(=NCCOC)[C@]2(Cc2ccccc2)[C@H]2C1=CC[C@H]1C(=O)NC(=O)[C@H]12 | i | i | i | i | i | x | x | x | x
CCOC(=O)c1c(C)nc2c(c1-c1ccc(Cl)cc1)C(=O)CC(C)(C)C2 | i | i | -4.8* | i | 8.6* | i | i | i | i | MrgX1 antag conf=i
NC(=S)N/N=C1\c2ccccc2-c2c(C(=O)O)cccc21 | i | i | i | i | i | x | x | x | x
CC(=O)Nc1ccc(S(=O)(=O)NCc2ccc(C(=O)N3CCOCC3)cc2)cc1 | i | i | i | i | 7.4* | i | i | i | i
COC(=O)C1=C(N)c2c(F)cccc2C1(C#N)c1ccc(F)cc1 (stereo not given) | i | i | i | i | 8.4* | i | i | i | i
CN(Cc1ccccc1)c1nc(N)c([N+](=O)[O-])c(NCc2ccccc2)n1 | i | i | i | i | i | x | x | x | x
Cn1c(COc2ccc(Cl)cc2)nnc1SCC(=O)NC1CCCC1 | i | i | i | i | i | x | x | x | x
O=C(c1cc(-c2ccncc2)nc2ccccc12)N1CCN(c2ccccc2O)CC1 | i | i | i | i | i | x | x | x | x
CCN1C(=O)CSC1=NC1C2CC3CC(C2)CC1C3 (stereo not given) | i | i | i | i | 14* | i | i | i | i
CCOC(=O)c1sc(NS(=O)(=O)c2ccc(F)cc2)nc1C | i | i | i | i | 12* | i | i | i | i
O=C(N/N=C/c1ccc(OC(=O)c2ccccc2)c([N+](=O)[O-])c1)c1ccc(O)cc1 | i | i | i | i | i | x | x | x | x
O=C(CCN1CCc2ccccc2C1)Nc1ccc(F)c(F)c1 | i | i | i | i | 25* | i | i | i | i
Cc1cccc(C(=O)N2CCCC(CCC(=O)N3CCN(c4ccccn4)CC3)C2)c1C (stereo not given) | i | i | i | i | 9.4* | i | i | i | i
Cc1nc(SCC(=O)Nc2cc(C(N)=O)cc(C(N)=O)c2)c2c(C)c(C)sc2n1 | i | i | i | i | 13* | i | i | i | i
O=C(Nc1nccs1)c1csc2c1CCCC2 | i | i | i | i | 12* | i | i | i | i
Cc1ccc(NC(=O)CN(C)C(=O)c2cc(S(=O)(=O)N(C)C)ccc2N2CCCC2)cc1 | i | i | i | i | i | x | x | x | x
NC(=O)CSc1nc(C23CC4CC(CC(C4)C2)C3)nc2ccccc12 | i | i | i | i | 17* | 14%* | i | i | i
COc1ccc(C2=CC(c3ccc(F)cc3)n3nnnc3N2)cc1 (stereo not given) | i | i | i | i | 7* | i | i | i | i
Cc1cc2c(c(SCC(N)=O)n1)C(=O)OC2 | i | i | i | i | 6.7* | i | i | i | i
Cc1c(-c2nc(N)nc(Nc3ccccc3)n2)oc2ccccc12 | i | i | i | i | 20* | i | i | i | i
Cc1nnc(NC(=O)c2ccc(S(=O)(=O)N3CCOCC3)cc2)s1 | i | i | i | i | 9.8* | i | i | i | i
CNC(=O)CC1C(=O)N(c2ccc(Cl)cc2)C(=S)N1CCc1ccc(OC)c(OC)c1 (stereo not given) | i | i | i | i | 10* | i | i | i | i
Cc1cccc(NC(=O)C23CCC(C)(C2Br)C3(C)C)c1 (stereo not given) | i | i | i | i | 20* | i | i | i | i
COCCn1c(C)cc(C(=O)COC(=O)c2ccc([N+](=O)[O-])o2)c1C | i | i | i | i | i | x | x | x | x
SMILES | RGS4 inh | RGS4 act | MrgX1 antagonist | MrgX1 agonist | MrgX1 PAM | MrgX1 PAM conf | HEK293 Ca flux | HEK293 Ca counter | HEK293 Ca cntr2 | others
Cc1ccccc1OCC(=O)Nc1cc(Cl)ccc1Oc1ccccc1 | i | i | i | i | i | x | x | x | x
CCn1nc(C)c(CCC(=O)O)c1C | i | i | i | i | 10* | i | i | i | i
CCC(C)(C)C1CCc2c(sc(NC(=O)c3ccccc3C(=O)O)c2C#N)C1 (stereo not given) | i | i | -6.4* | i | 8.4* | i | i | i | 57* | MrgX1 antag conf=i
CCN1CCN(C(=O)C2COc3ccccc3O2)CC1 (stereo not given) | i | i | i | i | i | x | x | x | x
CCn1c2ccccc2c2nnc(SCCCn3c(=O)[nH]c4ccccc43)nc21 | x | x | i | i | i | x | x | x | x
CC1(C)Cc2ccccc2-c2nnc(SCC(=O)N3CCN(c4ccccc4)CC3)n21 | i | i | i | i | 10* | 9.3%* | i | i | i
O=C1CCCC(O)=C1Sc1ccccc1C(=O)O | i | i | i | i | i | x | x | x | x
O=C(Nc1ccc(F)cc1)C1C2CCC3C(CCC21)C3(Cl)Cl (stereo not given) | i | i | i | i | 9.4* | i | i | i | i
Cc1cc(Cl)ccc1OC(C)C(=O)Nc1ccccc1N1CCOCC1 (stereo not given) | i | i | i | i | 15* | i | i | i | i
CC(=O)Nc1sc(/C(C#N)=C\c2cccc(Cl)c2)nc1-c1ccc(C)cc1 | i | i | i | i | 20* | i | 0.065* | i | 59*
